MIC data for five compounds are collected here from ChEMBL document CHEMBL5329156, “Discovery and development of novel substituted monohydrazides as potent antifungal agents” (RSC Med Chem, 2023).

What all share (type): functional
For test [1], the system named is Candida albicans. In words: Antifungal activity against Candida albicans ATCC 10231 assessed as fungal growth inhibition by double dilution method. In a few lines: (§1)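 Broth microdilution after CLSI M27-A3/M38-A2 with minor changes. Single colony grown overnight in YPD at 35 °C, 200 rpm. Compound final range 0.06-31.3 µg/mL; incubated 48 h at 35 °C.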
In test [2] the test system is Candida albicans. In words: Antifungal activity against Candida albicans ATCC 64124 assessed as fungal growth inhibition by double dilution method. Put shortly:
(§2)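 Broth microdilution after CLSI M27-A3/M38-A2 with minor modifications. A single colony was grown overnight in YPD at 35 °C with shaking at 200 rpm. Cells were mixed 1:1 with compound (final 0.06-31.3 µg/mL, from DMSO stocks) and incubated 48 h at 35 °C.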

Test [3] deals with Candida albicans. The test can be described thus: Antifungal activity against itraconazole/fluconazole susceptible Candida albicans ATCC MYA-2876 assessed as fungal growth inhibition by double dilution method. In a few lines: as §2
In test [4] the test system is Candida albicans. In words: Antifungal activity against itraconazole/fluconazole resistant Candida albicans ATCC 90819 assessed as fungal growth inhibition by double dilution method. Put shortly:
as §2

Test [5] deals with Candida albicans. In words: Antifungal activity against itraconazole/fluconazole susceptible Candida albicans ATCC MYA-2310 assessed as fungal growth inhibition by double dilution method. In a few lines: as §2
The test system of test [6] is Candida albicans. In words: Antifungal activity against itraconazole/fluconazole resistant Candida albicans ATCC MYA-1237 assessed as fungal growth inhibition by double dilution method. In a few lines:
as §2

Test [7] concerns Candida albicans. In words: Antifungal activity against itraconazole/fluconazole resistant Candida albicans ATCC MYA-1003 assessed as fungal growth inhibition by double dilution method. In a few lines: as §2
Test [8] deals with Nakaseomyces glabratus. In words: Antifungal activity against Candida glabrata ATCC 2001 assessed as fungal growth inhibition by double dilution method. Put shortly: as §1
Test [9] has as its system Pichia kudriavzevii. In words: Antifungal activity against Pichia kudriavzevii ATCC 6258 assessed as fungal growth inhibition by double dilution method. In a few lines:
as §1

Test [10] deals with Nakaseomyces glabratus. In words: Antifungal activity against Candida glabrata ATCC 22019 assessed as fungal growth inhibition by double dilution method. In a few lines: as §1
Test [11] relates to [Candida] auris. In words: Antifungal activity against Candida auris AR Bank # 0384 assessed as fungal growth inhibition by double dilution method. The following applies: Candidozyma auris. In a few lines:
as §1

Test [12] concerns [Candida] auris. In words: Antifungal activity against Candida auris AR Bank # 0390 assessed as fungal growth inhibition by double dilution method. The following applies: Candidozyma auris. Put shortly: as §1
Test [13] concerns Cryptococcus neoformans. The test can be described thus: Antifungal activity against Cryptococcus neoformans ATCC MYA-895 assessed as fungal growth inhibition by double dilution method. In a few lines: as §1
Test [14] has as its system Aspergillus terreus. In words: Antifungal activity against Aspergillus terreus ATCC MYA-3633 assessed as fungal growth inhibition by double dilution method.
In test [15] the test system is Aspergillus fumigatus. In words: Antifungal activity against Aspergillus fumigatus NRRL 163 assessed as fungal growth inhibition by double dilution method.
Test [16] has as its system Aspergillus flavus. In words: Antifungal activity against Aspergillus flavus ATCC MYA-3631 assessed as fungal growth inhibition by double dilution method.
Test [17] deals with Aspergillus nidulans. In words: Antifungal activity against Aspergillus nidulans ATCC 38163 assessed as fungal growth inhibition by double dilution method.
Test [18] deals with Aspergillus fumigatus. In words: Antifungal activity against Aspergillus fumigatus NRRL 5109 assessed as fungal growth inhibition by double dilution method.
Test [19] relates to Aspergillus fumigatus. The test can be described thus: Antifungal activity against Aspergillus fumigatus NRRL 6113 assessed as fungal growth inhibition by double dilution method.

Structures are written as SMILES. In brackets after ≈: the same amount, converted by molar mass.

Take `COc1cccc(NNC(=O)c2cccc(Br)n2)c1`: the MIC in test [1] is 1.95 µg/mL (≈ 6.05 µM); in [2], 3.9 µg/mL (≈ 12.1 µM); in [3], 0.49 µg/mL (≈ 1.52 µM); in [4], 1.95 µg/mL (≈ 6.05 µM); in [5], 7.8 µg/mL (≈ 24.2 µM); in test [6], 0.98 µg/mL (≈ 3.04 µM). The MIC was 3.9 µg/mL (≈ 12.1 µM) in test [7]; 7.8 µg/mL (≈ 24.2 µM) in test [8]; 0.24 µg/mL (≈ 0.745 µM) in test [9]; 0.98 µg/mL (≈ 3.04 µM) in [10]; 0.98 µg/mL (≈ 3.04 µM) in [11]; 1.95 µg/mL (≈ 6.05 µM) in test [12]. Further, the MIC in test [13] was 0.98 µg/mL (≈ 3.04 µM); in [14], 1.95 µg/mL (≈ 6.05 µM); in test [15], greater than 31.3 µg/mL; in test [16], greater than 31.3 µg/mL; in test [17], 3.9 µg/mL (≈ 12.1 µM); in [18] it was 31.3 µg/mL (≈ 97.2 µM). In test [19], the MIC was greater than 31.3 µg/mL.
For `COc1ccc(NNC(=O)c2ccc(F)cn2)cc1`, the MIC in test [1] was 0.24 µg/mL (≈ 0.919 µM); in test [2], 0.98 µg/mL (≈ 3.75 µM); in test [3] it was 0.98 µg/mL (≈ 3.75 µM); in [4] it was 0.98 µg/mL (≈ 3.75 µM); in test [5], 0.98 µg/mL (≈ 3.75 µM); in test [6], 0.49 µg/mL (≈ 1.88 µM). The MIC in test [7] amounted to 0.49 µg/mL (≈ 1.88 µM); in test [8] it was 1.95 µg/mL (≈ 7.46 µM); in test [9], 0.24 µg/mL (≈ 0.919 µM); in test [10], 3.9 µg/mL (≈ 14.9 µM); in [11], 3.9 µg/mL (≈ 14.9 µM); in test [12], 0.49 µg/mL (≈ 1.88 µM). In addition, the MIC in test [13] was no more than 0.06 µg/mL; in test [14] it was 31.3 µg/mL (≈ 120 µM); in test [15] it was greater than 31.3 µg/mL; in [16], greater than 31.3 µg/mL; in [17], 1.95 µg/mL (≈ 7.46 µM); in test [18], greater than 31.3 µg/mL. Further, the MIC in [19] is greater than 31.3 µg/mL.
For the compound `O=C(NNc1cccc(F)c1)c1ccc(F)cn1`, the MIC in test [1] turned out to be 0.49 µg/mL (≈ 1.97 µM); in [2], 0.49 µg/mL (≈ 1.97 µM); in [3], 3.9 µg/mL (≈ 15.6 µM); in test [4], 3.9 µg/mL (≈ 15.6 µM); in test [5] it was 3.9 µg/mL (≈ 15.6 µM); in [6], 3.9 µg/mL (≈ 15.6 µM). Moreover, the MIC in test [7] is 1.95 µg/mL (≈ 7.82 µM); in [8] it was 31.3 µg/mL (≈ 126 µM); in [9], 0.24 µg/mL (≈ 0.963 µM); in test [10] it was 1.95 µg/mL (≈ 7.82 µM); in test [11], 1.95 µg/mL (≈ 7.82 µM); in [12], 1.95 µg/mL (≈ 7.82 µM). Also, the MIC was no more than 0.06 µg/mL in test [13]; 1.95 µg/mL (≈ 7.82 µM) in [14]; greater than 31.3 µg/mL in [15]; 7.8 µg/mL (≈ 31.3 µM) in [16]; 0.98 µg/mL (≈ 3.93 µM) in [17]; greater than 31.3 µg/mL in [18]. In test [19], the MIC was greater than 31.3 µg/mL.
In the case of `O=C(NNc1ccc(F)cc1)c1ncc(F)cc1F`, the MIC in [1] is 0.98 µg/mL (≈ 3.67 µM); in test [2], 1.95 µg/mL (≈ 7.3 µM); in test [3], 1.95 µg/mL (≈ 7.3 µM); in test [4], 1.95 µg/mL (≈ 7.3 µM); in test [5], 3.9 µg/mL (≈ 14.6 µM); in test [6], 1.95 µg/mL (≈ 7.3 µM). Further, the MIC in test [7] was 0.98 µg/mL (≈ 3.67 µM); in [8], 15.6 µg/mL (≈ 58.4 µM); in test [9] it was 0.49 µg/mL (≈ 1.83 µM); in [10] it was 3.9 µg/mL (≈ 14.6 µM); in test [11], 1.95 µg/mL (≈ 7.3 µM); in test [12], 0.98 µg/mL (≈ 3.67 µM). Moreover, the minimal inhibitory concentration (MIC) in [13] is 0.49 µg/mL (≈ 1.83 µM); in test [14], 3.9 µg/mL (≈ 14.6 µM); in test [15], greater than 31.3 µg/mL; in test [16], 7.8 µg/mL (≈ 29.2 µM); in test [17], 0.49 µg/mL (≈ 1.83 µM); in [18] it was greater than 31.3 µg/mL. The MIC in test [19] is greater than 31.3 µg/mL.
Take `COc1cccc(NNC(=O)c2ccc(F)cn2)c1`: the MIC in test [1] is 0.24 µg/mL (≈ 0.919 µM); in test [2], 0.98 µg/mL (≈ 3.75 µM); in test [3], 0.49 µg/mL (≈ 1.88 µM); in test [4], 3.9 µg/mL (≈ 14.9 µM); in test [5] it was 1.95 µg/mL (≈ 7.46 µM); in test [6], 1.95 µg/mL (≈ 7.46 µM). For the same compound, the MIC in [7] is 0.98 µg/mL (≈ 3.75 µM); in test [8], 15.6 µg/mL (≈ 59.7 µM); in test [9], 0.24 µg/mL (≈ 0.919 µM); in [10] it was 3.9 µg/mL (≈ 14.9 µM); in test [11], 1.95 µg/mL (≈ 7.46 µM); in test [12], 0.98 µg/mL (≈ 3.75 µM). Moreover, the MIC is 0.24 µg/mL (≈ 0.919 µM) in test [13]; 3.9 µg/mL (≈ 14.9 µM) in test [14]; greater than 31.3 µg/mL in [15]; greater than 31.3 µg/mL in test [16]; 1.95 µg/mL (≈ 7.46 µM) in [17]; greater than 31.3 µg/mL in test [18]. The MIC in [19] was greater than 31.3 µg/mL.

In general, MIC refers to the smallest concentration in the dilution series that meets the test's criterion for growth inhibition.
